# KCNQ1 inh – inhibitors of human KCNQ1 channel, primary screen, cell-based, thallium flux, high-throughput | CHO-K1 KCNQ1, FluxOR thallium flux fluorescence; stronger effect = higher value | B-score at 10 µM | 310,000 compounds, 1.3% hits;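 active = compounds whose thallium flux B-score, printed positive for inhibition, exceeds three library SD while starting fluorescence stays within three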;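 also: channel opened by potassium depolarization with thallium stimulus after 20 min compound exposure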
# Target sequence (P51787 whole entry, looked up): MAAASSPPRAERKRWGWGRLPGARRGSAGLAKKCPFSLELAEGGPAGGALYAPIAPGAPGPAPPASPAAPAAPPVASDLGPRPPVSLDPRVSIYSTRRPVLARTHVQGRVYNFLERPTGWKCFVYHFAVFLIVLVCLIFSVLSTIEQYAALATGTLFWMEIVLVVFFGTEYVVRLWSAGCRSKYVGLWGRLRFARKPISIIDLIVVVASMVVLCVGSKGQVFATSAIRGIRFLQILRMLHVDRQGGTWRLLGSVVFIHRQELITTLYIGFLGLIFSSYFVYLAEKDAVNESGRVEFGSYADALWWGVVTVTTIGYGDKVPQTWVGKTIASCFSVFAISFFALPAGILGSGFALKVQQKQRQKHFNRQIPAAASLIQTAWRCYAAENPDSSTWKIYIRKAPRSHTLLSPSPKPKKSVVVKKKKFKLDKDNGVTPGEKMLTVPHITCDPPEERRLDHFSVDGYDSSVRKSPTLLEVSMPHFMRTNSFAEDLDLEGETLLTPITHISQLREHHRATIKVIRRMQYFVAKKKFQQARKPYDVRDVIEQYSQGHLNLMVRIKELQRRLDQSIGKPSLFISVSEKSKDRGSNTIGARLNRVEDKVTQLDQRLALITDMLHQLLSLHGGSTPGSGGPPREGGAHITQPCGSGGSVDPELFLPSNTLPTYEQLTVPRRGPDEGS
# KCNK9 block – KCNK9 potassium channel inhibitors, primary screen, HEK293 cells, thallium flux | FluxOR thallium flux fluorescence; stronger effect = lower value | B-score at 10 µM | 310,000 compounds, 1.2% hits | AID 488922, 2010;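 active = ratio B-score over 3 SD below the library mean, with starting fluorescence within 5 SD of its mean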;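 also: negative B-score means less thallium flux so channel inhibition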
# hERG protect – hERG rescue from dofetilide block, primary screen, cell-based, CHO-hERG, FluxOR thallium flux, dofetilide IC70; Voltage-gated inwardly rectifying potassium channel KCNH2 (Homo sapiens), Q12809; activation (rescue from dofetilide block), less the hit threshold, % at 10 µM; AID 1511, 2009; dofetilide IC70 present; 310,000 compounds, 0.51% hits;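 active = activation above the mean of controls blocked by dofetilide plus 5 SD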;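 also: thallium influx through hERG after potassium depolarization seen as dye fluorescence rise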
# Cl transport mod – KCC2 cotransporter modulators, thallium flux, primary screen, cell-based, HEK293 KCC2, FluoZin-2 fluorescence, MLSMR | Solute carrier family 12 member 5 (Homo sapiens), Q9H2X9 | 190,000 compounds, 2.2% hits | KCC2 cells, thallium flux FluoZin-2 fluorescence | B-score of Tl+ flux slope (higher = more flux/activation; lower = inhibition) at 10 µM;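 active = thallium flux slope and its plate-corrected score both differing from the plate sample mean at a set confidence after two filtering rounds, in either direction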;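 also: slope of fluorescence scaled to starting intensity during 10 to 20 s after thallium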
# KCNK3 block – human KCNK3 channel inhibitors, primary screen, CHO cells, FluxOR thallium flux, B-score; FluxOR fluorescence; stronger effect = lower value; B-score at 10 µM; 340,000 compounds, 0.84% hits; AID 602410, 2012;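 active = B-score under library mean minus 4 SD, starting fluorescence ratio at most library mean plus 5 SD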;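 also: more negative B-score means stronger inhibition of thallium flux through KCNK3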
# KCNQ1 act – potentiators or activators of KCNQ1 channel, primary screen, cell-based, thallium flux, high-throughput. B-score at 10 µM. CHO-K1 KCNQ1, thallium flux FluxOR fluorescence; stronger effect = higher value. Potassium voltage-gated channel subfamily KQT member 1 (Homo sapiens), P51787. 310,000 compounds, 0.35% hits;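 active = fluorescence ratio B-score, a plate-corrected score, at least three library SD, with initial intensity B-score within 5 SD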
#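 Schedule – 37 °C overnight plating, 90-min dark dye load, 20-min compound pretreatment · System – stable KCNQ1 CHO-K1 line · Probe or stimulus – thallium- and potassium-containing depolarizing buffer · Measured by – kinetic FluxOR fluorescence, 10 s baseline plus 110 s post-stimulus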
# Numbers stand for hits; . = inactive; / = not tested or not shown. The list is not random: actives were taken first. Their share in the collection is about 4.1%.
SMILES,KCNQ1 inh,KCNK9 block,hERG protect,Cl transport mod,KCNK3 block,KCNQ1 act
CN(C)c1ccc(N=Cc2nc(-c3ccccc3)oc2OC(=O)c2cccc(Br)c2)cc1,.,-6.6,.,.,.,.
O=C(Nc1ccc(Cl)c(Cl)c1)c1cccnc1,.,.,.,/,.,.
CC(C)C[C@H]1C(=O)N2CCC[C@H]2[C@]2(O)O[C@](NC(=O)[C@@H]3C=C4c5cccc6[nH]c(Br)c(c56)CC4N(C)C3)(C(C)C)C(=O)N12 (some centres undefined),6,.,.,.,.,.
COc1ccc(-c2csc(NC(=O)Cc3ccccc3F)n2)cc1OC,.,.,.,/,.,.
CSC(=S)N/N=C(\C)c1ccc(Br)cc1,.,.,.,84,.,41
C[C@H](NC(=O)c1nc[nH]c1C(=O)N1CCc2ccccc2C1)C(=O)OCc1ccccc1,6,.,.,.,.,.
Cc1cccc(C(=O)N2CCCCCC2)c1,.,.,.,.,.,.
COc1nc(Nc2ccc([N+](=O)[O-])cc2)nc(NC2CCCCC2)n1,.,-7.1,.,.,.,.
Cc1c(N2C(=O)/C(=C/C3CC=CCC3)SC2=S)c(=O)n(-c2ccccc2)n1C (centres undefined),.,.,.,.,.,.
CCCCOc1ccc(/C=C/C(=O)OCC(=O)N2CC(=O)Nc3ccccc32)cc1OCC,.,.,.,.,.,.
COc1cc(O)c2c(c1)COC2=O,.,.,.,.,.,.
COc1cc(CNc2nc(C)c([N+](=O)[O-])c(C)c2C#N)cc(OC)c1,.,.,.,.,.,.
O=C(NCc1ccc2c(c1)OCO2)c1cccc(Cl)c1,.,.,.,.,.,.
CCOC(=O)C1CCCN(c2c(C(=O)c3ccccc3)cnc3ccc(OC)cc23)C1 (centres undefined),6,.,.,.,.,.
O=C(COC(=O)CCc1nc2ccccc2n1-c1ccccc1)Nc1ccc(N2CCCCC2)cc1,.,.,.,.,.,.
O=C(NC(=S)Nc1ccccn1)c1ccco1,.,.,.,10,.,.
CSc1cccc(NC(N)=O)c1,.,.,.,.,.,.
O=C(N/N=C/c1c(O)n(-c2ccc(Cl)cn2)c(=O)c2ccccc12)c1ccncc1,11,-6.9,.,.,.,.
COc1ccc(-c2cc(-c3ccccc3)nc(SCC(=O)Nc3nccs3)c2C#N)cc1,.,.,.,.,.,.
NS(=O)(=O)c1ccc(Sc2ccc3c(c2)CCC3)nc1,.,.,.,/,.,8
Oc1ccccc1CN1CCN(C(O)(c2ccccc2)c2ccccc2)CC1,.,.,.,/,.,.
Cc1ccc(NC(=O)CSC(N)=O)cc1Cl,.,-13,.,-3.5,.,.
O=c1c2cc(F)ccc2[nH]c(=S)n1CCCN1CCOCC1,.,.,.,6.4,.,.
O=C1C(Cl)=C(NS(=O)(=O)c2ccc([N+](=O)[O-])cc2)C(=O)c2ccccc21,6,.,.,.,.,.
O=S(=O)(c1ccccc1)N1CCN(c2ncnc3scc(-c4ccccc4)c23)CC1,.,.,.,/,.,.
SMILES,KCNQ1 inh,KCNK9 block,hERG protect,Cl transport mod,KCNK3 block,KCNQ1 act
CCNC(=S)N/N=C1\C(=O)c2cccc3cccc1c23,.,.,7.9,24,.,9
CCOC(=O)C1C(c2ccccc2)C(C(=O)OCC)C1c1ccccc1 (centres undefined),.,.,5.7,.,.,.
O=Cc1ccc(-c2cc(Cl)ccc2Cl)[nH]1,.,-6.66,.,.,.,.
CCC(=O)NC1(C(F)(F)F)C(=O)Nc2c1c(=O)[nH]c(=O)n2Cc1ccco1 (centres undefined),.,.,.,.,.,.
CCCc1nc2oc3c(NCCN(C)C)ncnc3c2c2c1CCCC2,.,.,.,.,.,8
O=C(Cc1cn(Cc2cccc(Cl)c2)c2ccccc12)N1CCCC1,.,.,.,.,.,.
O=C(O)CSc1nc2ccccc2[nH]1,.,.,8.4,/,.,.
COc1ccc2cc(CN(CCc3ccccc3)Cc3nnnn3Cc3ccco3)c(=O)[nH]c2c1,.,.,.,-3.1,.,.
CNc1sc(C(=O)c2ccc(F)cc2)c(N)c1-c1nc2ccccc2s1,.,.,.,9.9,.,.
COc1ccc(-c2cc(C(F)(F)F)nc(N)n2)cc1,.,.,.,.,.,.
Cc1ccc2nc(CCl)[n+]([O-])c(-c3ccccc3)c2c1,.,.,.,/,.,.
COc1ccc2c(c1)C(O)C(CO)C(C(=O)O)C2 (centres undefined),/,/,/,/,.,/
O=C(NC(=S)N1CCN(c2ccc(O)cc2)CC1)c1cccs1,.,.,.,.,.,.
CCOC(=O)C1=NN(c2ccc(F)cc2)C2=NC(C)=C(C(=O)OC)C(c3cccs3)N12 (centres undefined),.,-6.92,.,.,.,.
N=P(N1CCOCC1)(N1CCOCC1)C12CC3CC(CC(C3)C1)C2,.,.,.,.,.,.
CCN(CC)CCNC(=O)Cn1cnc2sc(C)c(S(=O)(=O)N3CCN(c4ncccn4)CC3)c2c1=O,.,.,.,.,.,.
CCCCC/C=N\NC(=O)Cc1ccc([N+](=O)[O-])cc1,.,.,.,.,.,7
Nc1nonc1-n1nnc(C(=O)N/N=C/c2ccc(Cl)cc2Cl)c1CN1CCCC1,.,.,.,/,.,.
CC(=O)C[C@H]1c2cc(C(F)(F)F)ccc2S(=O)(=O)N1Cc1ccccc1,.,.,.,/,.,9
O=C1CC(=O)N(CCNc2ncc(C(F)(F)F)cc2Cl)C(=O)N1,.,.,.,/,.,.
COC(=O)c1sc(-c2ccc(C(C)(C)C)cc2)cc1NC(=O)COCC(=O)O,.,.,.,.,.,.
NC(=O)C1CCCN(C(=O)CCCNC(=O)c2ccc(Cl)cc2)C1 (centres undefined),.,.,.,/,.,.
N#CCCN1CCN(C(=S)c2ccc(-c3cc(Cl)ccc3Cl)o2)CC1,.,-7.8,.,/,.,.
Cc1ccc(-n2ncc3c(NNC(=O)c4cccs4)ncnc32)cc1,.,.,5.7,.,.,.
O=C(Nc1nc2cc3c(cc2s1)OCCO3)c1ccc([N+](=O)[O-])o1,.,.,.,/,.,.
COc1ccc(OCC2NCCc3cc(OC)c(OC)cc32)cc1 (centres undefined),.,.,.,/,.,.

# Compound activity as filed in PubChem.
